Sampled rows, rich in hits. Any-hit rate of the full collection: about 3.1%.
ADAM17 inh – ADAM17 inhibition, QFRET primary screen; P78536; recombinant ADAM17, EDANS/DABCYL FRET peptide cleavage; AID 720648; inhibition, % at 6.95 µM; 370,000 compounds, 0.83% hits;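 active = inhibition above the mean of compounds lying between control limits plus 3 SD, set per campaign, cut at about 8.5% in these data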
Target sequence (P78536 215-824 limits assumed): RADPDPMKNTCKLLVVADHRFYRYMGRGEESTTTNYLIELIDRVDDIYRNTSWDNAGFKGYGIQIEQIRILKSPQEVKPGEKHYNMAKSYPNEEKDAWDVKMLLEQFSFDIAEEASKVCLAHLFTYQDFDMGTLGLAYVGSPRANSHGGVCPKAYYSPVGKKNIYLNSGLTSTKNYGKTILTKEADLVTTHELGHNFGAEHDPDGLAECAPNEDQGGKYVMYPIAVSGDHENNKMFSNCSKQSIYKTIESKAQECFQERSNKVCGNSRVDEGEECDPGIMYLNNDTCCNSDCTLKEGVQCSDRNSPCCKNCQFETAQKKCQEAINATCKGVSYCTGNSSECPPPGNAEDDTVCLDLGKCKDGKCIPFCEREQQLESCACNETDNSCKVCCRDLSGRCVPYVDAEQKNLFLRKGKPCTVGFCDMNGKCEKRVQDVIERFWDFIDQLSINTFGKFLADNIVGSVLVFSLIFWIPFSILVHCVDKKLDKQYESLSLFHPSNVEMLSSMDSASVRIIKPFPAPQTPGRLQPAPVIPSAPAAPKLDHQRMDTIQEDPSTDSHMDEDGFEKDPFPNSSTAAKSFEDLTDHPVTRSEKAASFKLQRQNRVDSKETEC
V-ATPase pHluor – yeast V-ATPase proton transport regulation by pHLuorin; S. cerevisiae, pHLuorin cytosolic pH fluorescence; response, % at 10 µM; 350,000 compounds, 0.37% hits; in the data active = response mostly above about 7.3%, no sharp cut-off; inactive = mostly below about 5.4%; also: actives read high
MPTP block – inhibitors of mitochondrial permeability transition pore; isolated mouse mitochondria, Ca2+ swelling absorbance, 30 min; inhibition, % at 10 µM; 360,000 compounds, 1.4% hits;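 active = inhibition of 50% or more, scaled per plate between neutral and stimulator controls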
ADAM10 inh – ADAM10 inhibition, QFRET primary screen; recombinant ADAM10, EDANS/DABCYL FRET peptide cleavage, 3 h; 370,000 compounds, 0.62% hits; inhibition, % at 7 µM; AID 720582; O14672;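 active = inhibition above a per-campaign cutoff equal to the mean of compounds falling between control-based bounds plus 3 SD, cut at about 20% in these data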
Hep lipid drop – hepatic lipid droplet formation modulation | AML12 mouse hepatocytes, oleate lipid droplets, BODIPY imaging | inhibition, % at 6.5 µM | 240,000 compounds, 0.4% hits | AID 1656;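 active = lipid droplet intensity inhibited by at least 50%, with more than 500 cells counted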
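Assay system: AML12 hepatocytes (mouse); Probe or stimulus: oleic acid at 100 µM to induce lipid droplet formation; Dosing: compound at 6.5 µM only; Schedule: compound with oleate, overnight; Detection: fluorescence imaging, 20x objective, two fields per well; Measure: % inhibition of lipid droplet signal.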
aDG glyco act – alpha-DG glycosylation activation | Pro5-aDG cells, alpha-DG glycosylation AlphaScreen (IIH6); 0% Pro5, 100% B10-LARGE cell signal | activation, % at 10 µM | 360,000 compounds, 0.22% hits | AID 624168;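 active = activation of at least 8% versus controls, or a plate z-score of at least 8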;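 also: Pro5 are CHO cells carrying HIG-tagged alpha-DG that lacks glycosylation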
Rh123 counter – membrane potential counter-screen of mitochondrial pore inhibitors; shares compounds with MPTP block; isolated mitochondria, Rhodamine 123 fluorescence; inhibition, % at 10 µM; 5,000 compounds, 78% hits; in the data active = inhibition above about 22%
MPTP swell DR – dose response confirmation of mitochondrial permeability transition pore inhibitors | shares compounds with MPTP block | isolated mitochondria swelling, absorbance | IC50, µM | 780 compounds, 58% hits; in the data active = IC50 below about 20 µM
MPTP cs DR – active in counter-screen for permeability transition pore inhibitors; shares compounds with MPTP block; isolated mitochondria counterscreen, fluorescence read-out; IC50, µM; 780 compounds, 49% hits; in the data active = IC50 below about 80 µM
Large screens that a line does not name were inactive (follow-up assays come after a bar, where shown).

COC(=O)C1CN(C2CCCC2)CCS(=O)(=O)N1Cc1cn(Cc2ccc(OC)cc2)nn1 (stereo unspecified)	none (no result: V-ATPase pHluor, MPTP block, Hep lipid drop, aDG glyco act)
O=C(NCCc1ccccc1F)c1ccc(Sc2ccccc2Cl)c([N+](=O)[O-])c1	none (no result: V-ATPase pHluor, MPTP block, Hep lipid drop, aDG glyco act)
Oc1ccc(CCNc2ncnc3ccc(Cl)cc23)cc1	MPTP block 95.2 | Rh123 counter 97.0
COc1ccccc1NC(=O)c1ccc(Br)o1	none
O=C(O)c1cccc(N2C(=O)C=CC2=O)c1	none (no result: Hep lipid drop)
CCOc1ccc(-c2csc(/C(C#N)=C\c3ccc(O)c([N+](=O)[O-])c3)n2)cc1	MPTP block 73.1 | Rh123 counter 70.3
O=C(N/N=C/c1ccccc1)c1[nH]c2ccc(Br)cc2c1-c1ccccc1	MPTP block 86.3 | Rh123 counter 90.2
CC1CCCC(NC(=S)Nc2ccc(SC(F)F)cc2)C1C (stereo unspecified)	MPTP block 103 | Rh123 counter 97
CC(C)(C)c1ccc(Cn2c(=N)n(CC(O)c3ccco3)c3ccccc32)cc1 (stereo unspecified)	MPTP block 56.0 (no result: ADAM17 inh, ADAM10 inh) | Rh123 counter 21.5
CC(C)(C)c1ccc(Oc2ccc(NC(=O)c3cccs3)cn2)cc1	MPTP block 54 | Rh123 counter 44
CCN(CC)c1ccc(/C=C2\SC(N)=NC2=O)cc1	none
COc1ccc(CNCCC(c2ccc(F)cc2)c2ccc(OC)cc2)cc1 (stereo unspecified)	MPTP block 56 | Rh123 counter inactive
COC(=O)c1cc(Cl)c(NC(=O)/C=C/c2ccc(Cl)cc2Cl)cc1OC	MPTP block 83.4 | Rh123 counter inactive | MPTP swell DR inactive | MPTP cs DR 4.36
Cc1ccc(NC(=O)CCS(=O)(=O)c2ccc3c(c2)NC(=O)C(C)S3)cc1Cl (stereo unspecified)	none
COc1cccc(CNC2CCCc3ccccc32)c1OC (stereo unspecified)	MPTP block 60 | Rh123 counter inactive | MPTP swell DR inactive | MPTP cs DR inactive
FC(F)(F)c1cnc(NNC(=S)Nc2ccccc2Cl)c(Cl)c1	MPTP block 55 | Rh123 counter 89
CC(=O)Nc1ccc(C(=O)N/N=C/c2cc(Br)cc(Br)c2O)cc1	none
COc1ccc(NC(=O)Nc2cccc3c2O[C@H](CN(C)C(=O)Nc2ccc(C(F)(F)F)cc2)[C@@H](C)CN([C@H](C)CO)C3=O)cc1	none (no result: ADAM17 inh, ADAM10 inh, Hep lipid drop)
FC(F)Sc1ccc(NC(=S)NC2CCCC2)cc1	MPTP block 95 | Rh123 counter 94
COC(=O)C1CCCCN1C(=O)c1cc(COc2cccc3cccnc23)on1 (stereo unspecified)	none
O=C(Nc1ccc(Cl)cc1)Nc1cccc(C(=O)O)c1	none
COc1ccc2nc(N3CCCCC3)c(/C=C3\SC(=S)NC3=O)cc2c1	MPTP block 76 | Rh123 counter 44
O=C(NCc1ccc(F)cc1)Nc1cccc([N+](=O)[O-])c1	MPTP block 62.5 | Rh123 counter 94.1
COc1ccc(-n2c(=S)[nH]c3cc(C(=O)Nc4ccc(F)cc4)ccc3c2=O)c(OC)c1	none
CCN1CCN(c2ncc(C(=O)Nc3c(F)cc(F)cc3Br)c3ccccc23)CC1	MPTP block 70 | Rh123 counter inactive | MPTP swell DR 7.9 | MPTP cs DR inactive
COC(=O)[C@H](CC(C)C)N(Cc1cn(CC2CCCCC2)nn1)S(=O)(=O)c1ccc(F)cc1Br	none (no result: V-ATPase pHluor, MPTP block, Hep lipid drop, aDG glyco act)
COC(=O)[C@]12C[C@H](CC(=O)N3CCSCC3)C(=O)N(Cc3ccccc3)C1=C[C@H](COCc1ccccc1)O[C@@H]2C	none (no result: V-ATPase pHluor, MPTP block, Hep lipid drop, aDG glyco act)
O=S1(=O)C=CCN1Cc1cn(Cc2ccc(Cl)cc2)nn1	none (no result: V-ATPase pHluor, MPTP block, Hep lipid drop, aDG glyco act)
COc1ccc(-c2nc(NC(C)=O)sc2-c2ccccc2)cc1	MPTP block 81.8 (no result: Hep lipid drop) | Rh123 counter inactive | MPTP swell DR inactive | MPTP cs DR inactive
O=C1Cc2ccccc2Sc2cc(OCCCN3CCCCC3)ccc21	MPTP block 71 | Rh123 counter inactive | MPTP swell DR 9.9 | MPTP cs DR inactive
CSc1ccccc1NC(=O)Nc1ccc(Cl)cc1	MPTP block 92 (no result: V-ATPase pHluor) | Rh123 counter 75
CSc1ccccc1OCc1cc(C(=O)N2CCC(c3ccncc3)CC2)no1	MPTP block 59.8 | Rh123 counter 91.2
COc1ccc(CC2(CO)CCN(CC3=Cc4cc(Cl)ccc4OC3)CC2)cc1	MPTP block 97, aDG glyco act 13 | Rh123 counter 107
Cc1cc(Cl)c(S(N)(=O)=O)cc1OCC(N)=O	none
O=C1c2ccccc2C(Nc2cccnc2)N1Cc1ccccc1 (stereo unspecified)	none (no result: Hep lipid drop)
COc1ccc(-c2cc(-c3nnc4sc(-c5cccs5)nn34)[nH]n2)cc1	none (no result: V-ATPase pHluor, MPTP block, Hep lipid drop, aDG glyco act)
CCOc1ccc(CCNC(=O)CSc2nnnn2C)cc1OCC	none
O=C(Nc1ccccc1)OCCN1CCN(Cc2ccccc2)CCC1=O	none
O=C(/C=C/c1cccs1)c1ccc(NC(=O)c2cccc(Br)c2)cc1	MPTP block 54 | Rh123 counter 62
Nc1ccc(-c2nc3ccccc3o2)cc1	none
CC1=C(C(=O)OCc2ccccc2)C(c2ccsc2)NC(=O)N1C (stereo unspecified)	none
CCOC(=O)c1c(NC(=O)CSc2nc3cccnc3n2C)sc(C(C)=O)c1C	MPTP block 91.5 (no result: ADAM17 inh, ADAM10 inh, Hep lipid drop) | Rh123 counter inactive | MPTP swell DR 3.69 | MPTP cs DR 3.54
COc1ccc(C(=O)/C=C/Nc2ccc(S(=O)(=O)Nc3cccc(C(C)=O)c3)cc2)cc1	MPTP block 97 | Rh123 counter 84
O=C(Nc1ccc(F)cc1)Nc1ccc(Cl)cn1	none
COc1ccc(CCN(Cc2cccs2)S(=O)(=O)c2ccccc2)cc1OC	none (no result: V-ATPase pHluor, MPTP block, Hep lipid drop, aDG glyco act)
CCC(CC)C(=O)Nc1ccc(Sc2ccc([N+](=O)[O-])cc2)cc1	MPTP block 95 (no result: Hep lipid drop) | Rh123 counter 77
Oc1c(Br)cc(Br)cc1/C=N/NC(=S)N[C@H]1CC2C=CC1C2 (stereo partly specified)	MPTP block 84 | Rh123 counter 58
Cn1ncc(SCc2ccccc2)c(Cl)c1=O	MPTP block 58 | Rh123 counter 22
Cn1nnnc1SCCNCc1ccccc1OCc1ccc(Cl)cc1	none

Screening results deposited in PubChem by several laboratories.
